According to ChEMBL document CHEMBL1121699, “Induction of differentiation of leukemia cells in vitro by N-substituted amides, lactams, and 2-pyridones” (1981):

How the values were obtained:
[1] = test system: Erythroleukemia cell line; experiment: Percentage of benzidine-positive murine erythroleukemia cells on day 6.; type: functional, Mus musculus
How it was run: (§1)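 Clone 745A erythroleukemia cells were exposed continuously from seeding (1 × 10^5 cells/mL) to graded twofold concentrations over at least a 10-fold range, in at least two experiments, with a Me2SO (210 mM) positive control. On day 6, hemoglobin-containing cells were stained blue with acid benzidine peroxide and counted by light microscopy. The optimum concentration was averaged across experiments.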

[2] = test system: Erythroleukemia cell line; experiment: Cell growth was measured on day 3, after murine erythroleukemia cells were exposed at a cell concentration of 1*10e5 cells/mL.; type: functional, Mus musculus
How it was run: (§2)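 Friend murine erythroleukemia cells (clone 745A) were grown in DMEM with 15% fetal calf serum at 37 °C in 10% CO2. Agents were given as aqueous, ethanol or acetone solutions at seeding (1 × 10^5 cells/mL) and left on continuously. Cells were counted electronically on day 3 or day 6 and expressed as percentage of control growth. Runs were in duplicate.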

[3] = test system: Erythroleukemia cell line; experiment: Cell growth was measured on day 6 after murine erythroleukemia cells were exposed at a cell concentration of 1*10e5 cells/mL.; type: functional, Mus musculus; how it was run: as §2
[4] = test system: Erythroleukemia cell line; experiment: Concentration producing the maximum percentage of benzidine-positive cells after 6-days of continuous exposure in murine leukemia cells.; type: functional, cell-based; conditions: Mus musculus; how it was run: as §1

Compound | Benzidine positive cells [1] [%] | Cell growth [2] [%] | Cell growth [3] [%] | Concentration [4] [mM]
CNC(=O)c1ccccn1 | 60 | 50 | 80 | 2
CNC(=O)c1cccnc1 [NICOTINYL METHYLAMIDE] | 93 | 94 | 78 | 4
CC(=O)Nc1ccncc1 | 34 | 37 | 60 | 5
O=C1CCCCCN1 [CAPROLACTAM] | 82 | 95 | 81 | 20
CC(=O)N(C)C | 84 | 32 | 21 | 40
CC(=O)Nc1ccccc1 [ACETANILIDE] | 71 | 75 | 65 | 4
CC(=O)Nc1cccnc1 | 86 | 183 | 167 | 5
CCN1CCCCCC1=O | 96 | 106 | 63 | 4
CCN1CCCCC1=O | 87 | 186 | 84 | 4
CC(=O)N1CCCCC1 | 85 | 50 | 138 | 8
CC(=O)N1CCCCC1=O | 86 | 170 | 74 | 20
O=C(Nc1ccccn1)C(F)(F)F | 69 | 98 | 89 | 1
CC(=O)NC1CCCCC1 | 92 | 95 | 150 | 4
CN1CCCCC1=O | 89 | 97 | 69 | 5
CN1CCCCCC1=O | 90 | 109 | 68 | 2
Cn1ccccc1=O | 89 | 74 | 62 | 4
CC(=O)N1CCCC1=O | 73 | 156 | 116 | 20
CC(=O)N1CCCCCC1=O | 53 | 102 | 85 | 4

Compound | Benzidine positive cells [1] [%] | Cell growth [2] [%] | Cell growth [3] [%] | Concentration [4] [mM]
O=C(CCl)Nc1ccccn1 | 83 | 98 | 119 | 2
Oc1ccccn1 | 95 | 114 | 77 | 16
CNC(=O)c1ccccc1 | 62 | 54 | 99 | 1
CC(=O)Nc1ccccn1 | 85 | 144 | 58 | 2
CCCCn1ccccc1=O | 76 | 103 | 125 | 1
CNC(C)=O | 90 | 121 | 55 | 40
O=C1CCCN1 [2-PYRROLIDONE] | 89 | 26 | 100 | 100
O=C1CCCCN1 | 64 | 72 | 67 | 40
CC(=O)N(c1ccccn1)c1ccccn1 | 36 | 74 | 85 | 2
CCCn1ccccc1=O | 82 | 112 | 129 | 2
CC(C)n1ccccc1=O | 90 | 96 | 80 | 2
CCCCCCn1ccccc1=O | 58 | 101 | 75 | 1
CCn1ccccc1=O | 86 | 78 | 79 | 4
O=C(Nc1ccccn1)c1ccccn1 | 33 | 35 | 50 | 1
CCN1CCCC1=O | 90 | 53 | 81 | 10
CN1CCCC1=O [METHYLPYRROLIDONE] | 87 | 97 | 83 | 10
CC(=O)N1CCCC1 | 60 | 54 | 99 | 4
